# From PubChem BioAssay
# Active and inactive are the calls of the source.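 Rule for the calls, unless noted: active = viability at or below 30% in both replicate assays; inconclusive = viability at or below 30% in just one of the two assays; inactive = the rest.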
# Tests used:
# [1] = Her2 expression decrease, cell viability multiplex – SKBR3 breast tumor cells, AlphaScreen, ATP viability, primary screen (AID 461;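 active = Her2 level under about 52% in both replicate screens, with viability over 70% of control, limit read from the data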;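 for Her2 level: lower value means less Her2 protein in the cells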;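 for viability: percent of carrier control wells set as 100% viability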); conditions: SKBR3 Her2 protein level, 18-24 h, measured here: SKBR3 viability, ATP luminescence, at 10 µM
# [2] = target: Receptor tyrosine-protein kinase erbB-2 (Homo sapiens) (UniProt P04626); assay: as above; conditions: 18-24 h, at 10 µM, stronger effect = lower value
# Sequence of Receptor tyrosine-protein kinase erbB-2 (Homo sapiens) (P04626 whole entry, looked up): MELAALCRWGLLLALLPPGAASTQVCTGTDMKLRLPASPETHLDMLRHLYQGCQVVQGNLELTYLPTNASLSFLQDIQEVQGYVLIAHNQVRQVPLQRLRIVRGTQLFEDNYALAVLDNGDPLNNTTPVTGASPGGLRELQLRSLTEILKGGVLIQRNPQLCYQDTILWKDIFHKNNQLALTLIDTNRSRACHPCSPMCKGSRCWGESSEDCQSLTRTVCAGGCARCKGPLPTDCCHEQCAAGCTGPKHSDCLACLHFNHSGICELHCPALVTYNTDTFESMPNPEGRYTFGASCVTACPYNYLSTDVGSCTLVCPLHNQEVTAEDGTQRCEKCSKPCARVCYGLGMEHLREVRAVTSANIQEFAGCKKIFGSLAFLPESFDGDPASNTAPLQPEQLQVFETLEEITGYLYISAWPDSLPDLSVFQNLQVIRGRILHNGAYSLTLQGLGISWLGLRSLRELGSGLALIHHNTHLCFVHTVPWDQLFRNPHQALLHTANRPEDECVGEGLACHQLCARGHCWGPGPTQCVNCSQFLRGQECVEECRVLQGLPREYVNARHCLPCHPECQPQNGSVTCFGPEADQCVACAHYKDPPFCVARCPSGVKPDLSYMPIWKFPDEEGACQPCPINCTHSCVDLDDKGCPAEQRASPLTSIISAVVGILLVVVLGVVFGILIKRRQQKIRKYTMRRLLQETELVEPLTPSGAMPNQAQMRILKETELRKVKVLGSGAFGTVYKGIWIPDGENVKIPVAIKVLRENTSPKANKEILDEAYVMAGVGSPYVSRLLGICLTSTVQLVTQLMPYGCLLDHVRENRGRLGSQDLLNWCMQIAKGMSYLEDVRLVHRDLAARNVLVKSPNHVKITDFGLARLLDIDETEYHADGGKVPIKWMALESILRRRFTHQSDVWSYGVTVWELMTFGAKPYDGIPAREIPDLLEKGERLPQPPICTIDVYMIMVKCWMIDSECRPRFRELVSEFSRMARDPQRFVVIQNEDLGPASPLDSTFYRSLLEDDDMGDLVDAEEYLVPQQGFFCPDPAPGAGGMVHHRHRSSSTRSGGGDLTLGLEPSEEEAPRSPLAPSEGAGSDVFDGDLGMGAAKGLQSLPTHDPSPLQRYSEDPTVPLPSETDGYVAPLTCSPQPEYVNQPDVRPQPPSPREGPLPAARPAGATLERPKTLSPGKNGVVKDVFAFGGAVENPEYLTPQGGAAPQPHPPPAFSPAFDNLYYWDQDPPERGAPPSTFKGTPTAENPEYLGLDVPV
# [3] = reduced viability of SK-BR-3 breast cancer cells – cell-based, 24 h, human, pilot screen (AID 572;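 active = viability at or below 10% of carrier control in both of two separate runs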;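 note: compound exposure lasted between 18 and 24 h rather than exactly 24 h; 100% = carrier-treated control wells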); conditions: SK-BR-3 viability, CellTiter-Glo luminescence, at 10 µM, stronger effect = lower value
# [4] = HUVEC growth inhibition – cell-based, human, primary screen (AID 575); conditions: HUVEC proliferation, CellTiter-Glo luminescence, 72 h; at 10 µM; stronger effect = lower value;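 note: 100% = median of untreated cell wells with 0.1% DMSO on each plate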
# How it was run: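 System – primary HUVEC, no more than 12 passages · Medium – Low-serum (2% FBS) EBM, supplemented · Times – 72 h exposure, 37 °C, 5% CO2, 30 min RT equilibration · Measured by – luminescent ATP assay · Read-out – % viability relative to median vehicle-well signal on each plate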
# [5] = H69AR cell proliferation blockers – human, duplicate replicates, primary screen (AID 580;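 active = viability at or under a set limit in both replicates, limit being median viability minus 3 SD, cut at about 48% in these data, passing the limit was not always enough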;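 note: 100% = mean luminescence of untreated wells and 0% = no signal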); conditions: H69AR lung tumor cells viability, ATP luminescence, 72 h; at 10 µM; stronger effect = lower value
# [6] = MRP1 drug-resistance reversers in H69AR cells – cell-based, doxorubicin co-treatment, pilot screen (AID 601;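 active = viability loss from added drug above about 55%, and viability with drug at most 40%, in both replicates, limit read from the data, passing the limit was not always enough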); conditions: CellTiter-Glo, 72 h, at 10 µM; for differential viability (reversal): stronger effect = higher value
# [7] = yeast transport mutant growth inhibition pilot in 384-well plates, post-Golgi transport modulator project (AID 636; in the data active = inhibition above about 31%); conditions: absorbance 615 nm, about 18 h, stronger effect = higher value
# [8] = growth suppression of yeast trafficking mutant, preliminary HTS, modulators of trafficking downstream of Golgi apparatus project, 1536-format plate, OD 615 nm (AID 637; in the data active = inhibition above about 30%); conditions: yeast transport mutant growth, absorbance 615 nm, 18 h; stronger effect = higher value
# [9] = H69AR cells + 2 uM doxorubicin, measured here: viability with 2 uM doxorubicin, stronger effect = lower value
# [10] = H69AR cells, compound alone cytotoxicity
Compound,viability [1],Her2 level [2],viability [3],viability [4],viability [5],differential viability (reversal) ([6]; H69AR cells + 2 uM doxorubicin),"viability [6, 9]","viability [6, 10]",inhibition [7],inhibition [8]
CCCN(CCC)C(=O)CSc1nc2ccccc2c(=O)n1C1CCCC1,136%,60.5% (inactive),136% (inactive),87.2% (inactive),66.7% (inactive),10.4% (inactive),56.3%,66.7%,-3.68% (inactive),-2.54% (inactive)
COc1cc(OC)c(C(=O)Nc2ccc(N(C)C)cc2)cc1OC,111%,84.5% (inactive),111% (inactive),103% (inactive),89% (inactive),-4.37% (inactive),93.4%,89%,-1.84% (inactive),-1.9% (inactive)
O=C(CN1CCCCCC1)OCCN=C1NS(=O)(=O)c2ccccc21,108%,96.5% (inactive),108% (inactive),88.1% (inactive),113% (inactive),22.9% (inactive),89.8%,113%,-2.21% (inactive),-6.51% (inactive)
Cc1cc(=O)n(C)c(=O)n1CCCCCN1CCCC1,96.5%,80% (inactive),96.5% (inactive),100% (inactive),99.8% (inactive),14.7% (inactive),85.2%,99.8%,-1.2% (inactive),0.48% (inactive)
COc1ccc(C(=O)Nc2cccc(-c3nc4ncccc4o3)c2C)cc1OC,99%,122% (inactive),99% (inactive),81.8% (inactive),92.8% (inactive),1.52% (inactive),91.2%,92.8%,3.42% (inactive),-3.97% (inactive)
Cc1cc(NS(=O)(=O)c2ccccc2)n(-c2ccccc2)n1,106%,95.5% (inactive),106% (inactive),85.2% (inactive),96.2% (inactive),-2.34% (inactive),98.6%,96.2%,-4.13% (inactive),2.1% (inactive)
CC(C)(C)C(=O)N=C1SC2CS(=O)(=O)CC2N1c1ccc2c(c1)OCO2 (stereo not given),88%,110% (inactive),88% (inactive),104% (inactive),106% (inactive),10.5% (inactive),95.7%,106%,0.79% (inactive),-7.82% (inactive)
COC(=O)c1cc(-c2c(C)oc3cc(O)ccc3c2=O)c(C)o1,100%,90.5% (inactive),100% (inactive),91.3% (inactive),84.9% (inactive),-6.25% (inactive),91.1%,84.9%,-4.94% (inactive),-1.27% (inactive)
Cc1ccc(-c2cc(C(=O)NCCN3CCOCC3)no2)cc1,86.5%,120% (inactive),86.5% (inactive),95.3% (inactive),99.8% (inactive),12.7% (inactive),87%,99.8%,3.07% (inactive),-6.83% (inactive)
COC(=O)c1ccccc1S(=O)(=O)N(CCCN1CCOCC1)Cc1cccs1,111%,110% (inactive),111% (inactive),91.8% (inactive),89.2% (inactive),-0.97% (inactive),90.2%,89.2%,-1.45% (inactive),5.4% (inactive)
O=C(O)Cn1cc(C(=O)c2ccco2)c2ccccc21,95%,100% (inactive),95% (inactive),105% (inactive),85.5% (inactive),-4.73% (inactive),90.3%,85.5%,-0.52% (inactive),3.61% (inactive)
CC1(C)OC(=O)C(=CNc2ccccc2F)C(=O)O1,102%,83.5% (inactive),102% (inactive),97.6% (inactive),91.2% (inactive),-1.11% (inactive),92.4%,91.2%,-2.99% (inactive),2.06% (inactive)
O=C(Cn1cnc2ccccc2c1=O)NCCC(=O)N1CCN(Cc2ccccc2)CC1,89%,90% (inactive),89% (inactive),98.6% (inactive),89.8% (inactive),4.66% (inactive),85.2%,89.8%,0.52% (inactive),0.98% (inactive)
CC(C)CCNC(=O)C1CCN(C(=O)N(C)C)CC1,104%,125% (inactive),104% (inactive),108% (inactive),98.8% (inactive),5% (inactive),93.8%,98.8%,-1.41% (inactive),-1.33% (inactive)
COc1ccc(-c2ccc(-c3nnc(-c4ccncc4)o3)cc2)cc1,130%,103% (inactive),130% (inactive),119% (inactive),96.3% (inactive),6.73% (inactive),89.5%,96.3%,-5.87% (inactive),0% (inactive)
Clc1ccc(Cl)c(-c2ccc(/C=N/c3ncn[nH]3)o2)c1,105%,81% (inactive),105% (inactive),64.5% (inactive),72.8% (inactive),-11.9% (inactive),84.8%,72.8%,-6.8% (inactive),4.59% (inactive)

Compound,viability [1],Her2 level [2],viability [3],viability [4],viability [5],differential viability (reversal) ([6]; H69AR cells + 2 uM doxorubicin),"viability [6, 9]","viability [6, 10]",inhibition [7],inhibition [8]
CCOC(=O)c1cccc(NC(=O)Cn2cnc3c2c(=O)n(C)c(=O)n3C)c1,104%,91.5% (inactive),104% (inactive),102% (inactive),91.2% (inactive),-6.33% (inactive),97.5%,91.2%,-2.97% (inactive),-9.33% (inactive)
O=C(CSc1nnnn1-c1ccccc1)c1cc2ccccc2oc1=O,95.5%,102% (inactive),95.5% (inactive),86.5% (inactive),74.2% (inactive),-4.18% (inactive),78.3%,74.2%,-6.62% (inactive),-6.83% (inactive)
Cc1ccc(N2C(=O)c3ccccc3C2Nc2cccnc2)nc1 (stereo not given),94%,99.5% (inactive),94% (inactive),85.4% (inactive),83.3% (inactive),-10.8% (inactive),94.1%,83.3%,-2.18% (inactive),-1.33% (inactive)
O=C(NC1CCCCC1)n1c(=O)oc2ccc(Cl)cc21,118%,92% (inactive),118% (inactive),94.8% (inactive),94.2% (inactive),17.5% (inactive),76.7%,94.2%,-2.73% (inactive),-7.62% (inactive)
CC(=O)N1CCN(Cc2ccc(Br)s2)CC1,93.5%,88% (inactive),93.5% (inactive),86.3% (inactive),99.3% (inactive),11.1% (inactive),88.3%,99.3%,-3.51% (inactive),-1.31% (inactive)
CCSc1nnc(NC(=O)CSc2ncccn2)s1,97.5%,102% (inactive),97.5% (inactive),112% (inactive),107% (inactive),22.3% (inactive),84.5%,107%,-5.07% (inactive),-2.74% (inactive)
CCOC(=O)c1c(C)n(C)c2ccc(OC)c(NC(=O)CCN3CCSCC3)c12,122%,91.5% (inactive),122% (inactive),96.7% (inactive),83.5% (inactive),-1.65% (inactive),85.1%,83.5%,-2.89% (inactive),-2.74% (inactive)
O=C(NCc1ccco1)c1cnn2c(C(F)(F)F)cc(-c3ccco3)nc12,86.5%,74.5% (inactive),86.5% (inactive),92.9% (inactive),71.8% (inactive),0.17% (inactive),71.7%,71.8%,-7.26% (inactive),1.9% (inactive)
O=C(CN(Cc1ccc2c(c1)OCO2)C(=O)CNS(=O)(=O)c1ccccc1)NCc1ccco1,97%,86.5% (inactive),97% (inactive),107% (inactive),99.4% (inactive),2.35% (inactive),97%,99.4%,0.41% (inactive),-1.31% (inactive)
COC(=O)c1ccc(NC(=O)Cn2nnc3ccccc32)cc1,94%,82.5% (inactive),94% (inactive),109% (inactive),108% (inactive),17.7% (inactive),90%,108%,0.13% (inactive),0% (inactive)
CCc1c(C(=O)N2CCOCC2)csc1C,120%,154% (inactive),120% (inactive),101% (inactive),106% (inactive),20.8% (inactive),84.9%,106%,-3.95% (inactive),-8.33% (inactive)
O=S(=O)(NCCc1csc(-c2ccccc2)n1)c1ccc2c(c1)OCCO2,103%,76% (inactive),103% (inactive),101% (inactive),93.6% (inactive),4.63% (inactive),89%,93.6%,-1.97% (inactive),4.59% (inactive)
CCc1cccc(NC(=O)C2CCCN(S(=O)(=O)c3c(C)[nH]c(=O)[nH]c3=O)C2)c1 (stereo not given),89.5%,82% (inactive),89.5% (inactive),97% (inactive),95% (inactive),6.79% (inactive),88.2%,95%,-2.89% (inactive),-3.83% (inactive)
COC(=O)c1cc(Br)c(=O)n(Cc2cccnc2)c1,108%,81.5% (inactive),108% (inactive),95.9% (inactive),97.3% (inactive),17% (inactive),80.3%,97.3%,-3.95% (inactive),0.18% (inactive)
Cc1c(C(=O)O)oc2ccc(S(=O)(=O)NCc3ccccc3)cc12,105%,113% (inactive),105% (inactive),113% (inactive),106% (inactive),0.815% (inactive),105%,106%,-3.42% (inactive),-6.51% (inactive)
